# MT1-MMP act inh = blocks activation of human MT1-MMP. P50281. HT1080 RFP-PRO-GFP cells, GFP/RFP ratio fluorescence, overnight; percent of plate control window, DMSO zero. GFP/RFP ratio change, % at 20 µM. 0.061% of 360,000 active;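 active = GFP/RFP ratio change of at least 30% with cell ATP level not reduced by more than half and red fluorescence within 50% of control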
#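 Assay system: HT1080 RFP-PRO-GFP cells | Dosing: 20 µM single dose, 1% DMSO | Incubation: Cells overnight before dosing, compound overnight, 37 °C, 5% CO2 | Evaluation: GFP/RFP fluorescence ratio | Control set: DMSO-only wells and HT1080 RFP-L50D-GFP cell wells as references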
# SKN-1 inh = C. elegans SKN-1 inhibition. 0.49% of 360,000 active. AID 624304. C. elegans VP596 Pgst-4::GFP/RFP ratio, acrylamide-induced, 24 h. inhibition, % at 21.8 µM;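 active = interference check ratio from 0.5 to 1.5 plus GFP to RFP signal ratio inhibition reaching or exceeding a fixed threshold, cut at about 30% in these data, passing the limit was not always enough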
# Tn7 DDE FP = disrupts Tn7 cyclic peptide binding to fibrin D-Dimer-E complex; FP displacement of FITC-Tn7 peptide from fibrin DD(E); 0% = median of compound wells per plate; inhibition, % at 8.3 µM; 0.13% of 370,000 active; AID 720508;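 active = inhibition above the mean of compounds falling within the control limits plus 3 SD of them, cut at about 14% in these data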;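 also: 0% = plate median of compound wells and 100% = 10 µM Aha-Tn7 peptide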
# Target sequence (P02675 whole entry, looked up): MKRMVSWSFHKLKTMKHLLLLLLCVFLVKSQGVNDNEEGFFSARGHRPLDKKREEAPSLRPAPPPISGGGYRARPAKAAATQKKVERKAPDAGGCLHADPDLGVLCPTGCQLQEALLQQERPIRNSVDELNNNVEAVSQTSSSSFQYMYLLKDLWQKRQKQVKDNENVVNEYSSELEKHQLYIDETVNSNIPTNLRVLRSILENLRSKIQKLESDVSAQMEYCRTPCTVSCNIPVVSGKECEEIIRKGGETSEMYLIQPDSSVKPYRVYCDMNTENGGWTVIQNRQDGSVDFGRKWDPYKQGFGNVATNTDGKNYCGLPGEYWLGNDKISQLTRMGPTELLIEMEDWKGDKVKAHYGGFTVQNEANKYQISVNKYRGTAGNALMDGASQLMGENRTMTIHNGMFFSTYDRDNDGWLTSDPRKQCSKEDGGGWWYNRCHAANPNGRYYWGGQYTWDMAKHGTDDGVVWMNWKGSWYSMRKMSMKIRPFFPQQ
#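 Assay system: Human fibrin DD(E) protein | Medium: Tris buffer with calcium and detergent, pH 7.8 | Reagent: 0.1 µM fluorescent Tn7 | Compound dosing: Single point at 8.3 µM | Times: 10 min preincubation, 3 h with tracer, room temperature | Detection: Fluorescence polarization of the labelled Tn7 tracer | Controls: Aha-Tn7 high control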
# Tn6 DDE FP = disrupts Tn6 cyclic peptide binding to fibrin D-Dimer-E complex. 0.21% of 370,000 active. P02675. Fibrin DD(E) TRITC-Tn6 fluorescence polarization displacement. inhibition, % at 8.3 µM;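 active = inhibition above a per-campaign cutoff: mean of compounds within control limits plus 3 SD, cut at about 15% in these data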;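 also: 0% = median of all compound wells on the plate and 100% = blocking peptide control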
# * hit, by the source's call; x = not tested or not shown. An excerpt weighted towards active compounds, which were near 0.84% of everything screened.
SMILES,MT1-MMP act inh,SKN-1 inh,Tn7 DDE FP,Tn6 DDE FP
COc1cc2sc3cc(NCc4ccc(C)o4)ccc3c(=O)c2cc1OC,9.6,36.6*,2.4,-9.8
COc1cc(C=Nn2c(-c3ccccc3F)n[nH]c2=S)ccc1OCc1ccccc1,x,x,-1.2,5.5
CC(C)Nc1nc(-c2ccccc2)nc(-n2ccnc2)n1,1.3,22.2,3.9,5.2
CNc1ccc(C=C2C=Cc3ccccc32)cc1,-2.1,81.7*,2.8,-8.0
CCOC(=O)c1c(-c2ccc(-c3ccccc3)cc2)csc1NC(=O)CNCCN(C)C,4.6,52.0*,-3.3,-11.9
c1ccc(-c2ccc(-c3nc(-c4ccncc4)no3)cc2)cc1,1.4,10.7,-2.0,4.7
CCCC[C@H](C(=O)N(CC)c1ccccc1)[C@@H](O)c1ccc(Cl)cc1,x,x,3.8,-0.5
O=C(COc1ccc(F)cc1)Nc1cc(Cl)ccc1-n1cncn1,1.7,4.1,4.2,3.1
Clc1ncccc1-c1nnn(-c2ccccc2Br)n1,-0.9,53.4*,-1.5,2.5
CCCCc1c(-c2ccccc2OC)ncn1Cc1ccc(OC)cc1,x,x,1.5,1.8
CC(=O)Nc1ccc2c(c1Br)Cc1ccccc1-2,2.9,44.0*,6.5,1.8
CCOC(=O)c1c(-c2cccs2)csc1NC(C)=O,6.3,-1.7,4.8,0.1
COc1ccccc1-c1noc(-c2cccs2)n1,7.3,18.8,0.4,-0.9
CCSc1ncc(/C=N/Nc2ccc(Cl)cc2)n1C,-4.4,-8.9,3.2,2.9
CCOc1cc(CNC2CCCC2)cc(Cl)c1OCc1ccccc1,-7.9,55.9*,1.0,-5.6
Cc1ccc(S(=O)(=O)Nc2nc3ccccc3nc2NCc2ccco2)cc1,-57.7,34.3,2.3,43.9*
CCOc1ccccc1C(=O)Nc1ccc(-n2nncc2C(C)(C)C)cc1,6.0,35.1*,2.3,-1.4
CC(=O)C1=C(O)C(=O)N(c2cccc(Br)c2)C1c1ccccc1Cl (stereo not given),2.6,-6.1,3.5,-3.2
COc1ccc(S[C@]2(C(=O)N(C)C)CC(=O)N(C(=O)c3ccccc3)[C@@H]2c2ccc(OC)cc2)cc1,x,x,1.9,-2.8
O=[N+]([O-])c1cccc2ccc(/C=C/c3ccc(Cl)cc3)nc12,0.4,38.8*,2.3,0.8
CCN(CC)C(=O)c1sc(NC(=O)Cc2ccc(OC)cc2)c(C#N)c1C,-0.9,45.5*,-1.9,7.8
c1ccc2nc(-c3nc4ccccc4o3)ccc2c1,-10.4,79.8*,-0.5,5.5
Cc1ccc(C(=O)Nc2ncc([N+](=O)[O-])s2)cc1,-3.2,37.4*,1.4,5.1
Cc1cccc(C)c1OCc1cc(C(=O)N2CCN(C3CCCC3)CC2)no1,-1.0,49.7*,1.8,0.6
CCSc1ncc(/C=N/Nc2ccccc2)n1C,4.4,45.0*,-2.1,2.8
SMILES,MT1-MMP act inh,SKN-1 inh,Tn7 DDE FP,Tn6 DDE FP
O=C([C@@H]1C[C@H]1c1ccccc1)N1CCC(Oc2cccnc2)CC1,x,x,1.9,-2.6
Cc1cc2n(n1)C(c1ccsc1)Nc1ccccc1-2 (stereo not given),-2.7,15.5,-0.9,-8.1
Cc1ccc(-c2noc(/C=C/c3ccccc3)n2)cc1,7.1,7.4,1.3,3.9
CC(C)C(=O)Nc1nc2cc3c(cc2s1)OCCO3,-3.7,5.2,-4.0,3.8
O=C(c1cccc(F)c1)N1CCN(c2cccc(C(F)(F)F)c2)CC1,1.1,38.6*,-6.4,-3.5
Cn1ncc(Cl)c1C(=O)N1CCN(c2ccc(Cl)c(Cl)c2)CC1,3.8,-1.6,-1.8,0.1
CC(=O)Nc1ccc(C(=O)OCC(=O)NC(=O)NC(C)(C)C)cc1,-5.4,44.9*,-0.7,-8.4
Clc1ccc(SCc2cc(-c3ccccc3)on2)cc1,1.9,49.5*,3.0,-0.4
Clc1ccc(-c2cc(CSc3ccccc3)on2)cc1,-1.3,44.7*,-3.0,-3.5
Brc1ccc(-c2csc(N3CCNCC3)n2)cc1,x,x,7.4,-1.9
COc1ccccc1/C=C/C=N/N1CCN(Cc2ccc(Cl)cc2)CC1,3.5,35.5*,6.2,-0.8
C(=C\c1nc(-c2cccnc2)no1)/c1ccccc1,0.8,65.7*,-3.3,5.6
COC(=O)c1cccc(CC2(C)C(=O)Nc3ccc(OC(F)(F)F)cc32)c1 (stereo not given),3.5,37.3*,6.1,7.1
CCN(CC)C(=O)CC[C@H]1CC[C@]2(CCCN(C(=O)c3cccnc3)C2)O1,x,x,-4.7,-7.3
Cn1nnnc1SCC(=O)N1CCN(c2cccc(Cl)c2)CC1,-0.3,39.5*,5.6,-3.1
Cc1nc2ccccc2c(=O)n1/N=C/c1ccccc1Cl,-1.8,37.9*,2.3,7.0
O=C(Nc1cccnc1)c1cc(-c2ccc3c(c2)OCO3)on1,5.4,38.9*,2.9,1.9
c1csc(-c2nc(-c3ccc(-c4ccon4)s3)no2)c1,3.8,46.5*,-7.5,2.5
COc1ccc(CN(C)CC(=O)Nc2ccccc2C(=O)NC2CC2)cc1,5.8,9.9,5.0,1.4
Cc1ccc2c(c1)-c1c(cnn1CC(=O)NCCc1ccccc1F)CO2,x,x,-5.4,-9.2
COc1ccc(NC(=O)NC(C(F)(F)F)C(F)(F)F)cc1,-0.6,43.1*,3.0,-1.6
Brc1ccc(-c2nc(-c3ccccn3)no2)o1,0.4,44.1*,6.8,0.9
O=C(Nc1ccc(C#Cc2ccccc2)cc1)C1CC1,16.1,46.9*,-3.5,-1.0
O=C(CSc1nnc(-c2ccccn2)n1-c1ccccc1)Nc1ccc2c(c1)OCCO2,x,x,4.6,-1.1
CCCC(NCC(O)COc1ccc(-c2ccccc2)cc1)c1ccccc1 (stereo not given),-4.6,58.0*,-0.6,-6.9
SMILES,MT1-MMP act inh,SKN-1 inh,Tn7 DDE FP,Tn6 DDE FP
CC(=O)Nc1nnc(COc2ccc(Cl)cc2)s1,-2.0,-8.1,-8.1,-1.5
O=C(Nc1cccc(F)c1)Nc1ccc2c(c1)OCO2,-3.6,-0.8,0.4,-5.4
O=[N+]([O-])c1ccc(-n2nncc2-c2ccc(Cl)cc2)cc1,2.1,7.2,-2.9,-2.9
Cc1nc2ccc(S(=O)(=O)NCC(=O)NCc3ccccc3Cl)cc2s1,x,x,-0.7,-3.6
CC(C)(C)NC(=O)NC(=O)COC(=O)c1ccc(OC(F)F)cc1,8.4,-2.6,4.2,5.5
O=C(CCc1ccccc1)NC1CCSC1=O (stereo not given),1.9,46.6*,3.1,3.7
CCOc1cc(C2C(C(=O)O)c3cc(OCC)c(OCC)cc3C(=O)N2C)ccc1O (stereo not given),3.1,-7.7,-0.6,1.6
O=C(Nc1ccc2snnc2c1)N1CCSCC1,4.3,38.8*,0.0,-9.6
COc1ccc(CN2CCN(Cc3ccco3)CC2)cc1,-4.3,40.5*,2.3,8.0

# Source: PubChem (several laboratories)
